Reference: ChEMBL document CHEMBL4376859, “Prodrugs for nitroreductase-based cancer therapy-3: Antitumor activity of the novel dinitroaniline prodrugs/Ssap-NtrB enzyme suicide gene system: Synthesis, in vitro and in silico evaluation in prostate cancer” (Eur J Med Chem, 2020)
Activity calls are given as the source filed them. No cut-off for these calls is given here.

Columns and labels:
[1] = Cytotoxicity against human HUVEC cells assessed as cell viability at 9 to 150 uM after 24 hrs by MTT assay relative to control; assay type: cell-based; conditions: read-out: Activity
In short: (§1)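 Hep3B hepatoma, PC-3 prostate cancer and HUVEC (healthy control) cells were exposed to nitro compounds at 150, 75, 38, 19 and 9 µM for 24 h and 48 h. Viability was read by MTT assay, and IC50 values were derived from the growth inhibition curves.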

[2] = tested on: PC-3; test: Cytotoxicity against human PC3 cells assessed as reduction in cell viability after 48 hrs by SRB assay; assay type: functional, cell-based
In short: (§2)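 Compounds were reduced outside the cells by purified His-tag (Ni column) Ssap-NtrB. The reaction mix held 600 µM NADH and compound (150, 39, 9 µM, or 180, 18, 1.8 nM) and was applied to PC-3 cells. Controls were compound alone in 25 mM Tris/HCl pH 7.5, and enzyme alone at 31 µg/mL. After 48 h, SRB absorbance was read at 492 nm and converted to % viability.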

[3] = tested on: PC-3; test: Cytotoxicity against human PC3 cells […] Staphylococcus saprophyticus nitroreductase NtrB assessed as reduction in cell viability in presence of NADH as cofactor after 48 hrs by SRB assay; assay type: functional, cell-based; conditions: PC-3, 48 h; in short: as §2
[4] = tested on: PC-3; test: Cytotoxicity against human PC3 cells assessed as cell viability at 9 to 150 uM after 48 hrs by MTT assay relative to control; assay type: functional; in short: as §1
[5] = tested on: Hep 3B2; test: Cytotoxicity against human Hep3B cells assessed as cell viability at 9 to 150 uM after 48 hrs by MTT assay relative to control; assay type: functional; in short: as §1
[6] = tested on: Hep 3B2; test: Cytotoxicity against human Hep3B cells assessed as cell viability at 9 to 150 uM after 24 hrs by MTT assay relative to control; assay type: functional; in short: as §1
[7] = target: T1, Putative nitroreductase (Staphylococcus saprophyticus subsp. saprophyticus (strain ATCC 15305 / DSM20229 / NCIMB 8711 / NCTC 7292 / S-41), UniProt Q4A0P1); test: Substrate activity at Staphylococcus saprophyticus nitroreductase expressed in Escherichia coli BL21 (DE3) assessed as retention time by HPLC analysis; assay type: ADME
T1 sequence (Q4A0P1 whole entry): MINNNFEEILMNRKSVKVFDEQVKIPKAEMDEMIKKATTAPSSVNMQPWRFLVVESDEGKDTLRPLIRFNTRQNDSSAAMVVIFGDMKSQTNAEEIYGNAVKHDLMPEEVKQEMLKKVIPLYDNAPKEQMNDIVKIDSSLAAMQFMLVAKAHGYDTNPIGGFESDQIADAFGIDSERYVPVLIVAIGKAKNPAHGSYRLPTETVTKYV

[8] = Cytotoxicity against human HUVEC cells assessed as cell viability at 9 to 150 uM after 48 hrs by MTT assay relative to control; assay type: cell-based; conditions: read-out: Activity; in short: as §1
[9] = tested on: PC-3; test: Cytotoxicity against human PC3 cells assessed as cell viability at 9 to 150 uM after 24 hrs by MTT assay relative to control; assay type: functional; in short: as §1
[10] = target: T1, Putative nitroreductase; test: Substrate activity at Staphylococcus saprophyticus nitroreductase NtrB assessed as Kcat/Km using NADPH as cofactor in Tris-Cl buffer at pH 7.5 by HPLC analysis relative to CB1954/NfsB; assay type: ADME
[11] = tested on: HUVEC; test: Cytotoxicity against human HUVEC cells assessed as cell viability after 24 hrs by MTT assay; assay type: cell-based; conditions: for IC50: Homo sapiens, HUVEC; in short: as §1
[12] = target: T1, Putative nitroreductase; test: Substrate activity at Staphylococcus saprophyticus nitroreductase NtrB assessed as enzyme specific activity using NADH as cofactor in Tris-Cl buffer at pH 7.5 by HPLC analysis; assay type: ADME
[13] = tested on: PC-3; test: Cytotoxicity against human PC3 cells assessed as cell viability after 24 hrs by MTT assay; assay type: functional, cell-based; in short: as §1
[14] = Substrate activity at Escherichia coli nitroreductase nfsA assessed as Kcat using NADPH as cofactor in Tris-Cl buffer at pH 7.5 by spectrophotometric method; assay type: ADME
[15] = target: T2, Oxygen-insensitive NAD(P)H nitroreductase (Escherichia coli K-12, UniProt P38489); test: Substrate activity at Escherichia coli nitroreductase nfsB assessed as ratio of Kcat/Km using NADH as cofactor in Tris-Cl buffer at pH 7.5 by spectrophotometric method based Michaelis-Menten plot analysis; assay type: ADME
T2 sequence (P38489 whole entry): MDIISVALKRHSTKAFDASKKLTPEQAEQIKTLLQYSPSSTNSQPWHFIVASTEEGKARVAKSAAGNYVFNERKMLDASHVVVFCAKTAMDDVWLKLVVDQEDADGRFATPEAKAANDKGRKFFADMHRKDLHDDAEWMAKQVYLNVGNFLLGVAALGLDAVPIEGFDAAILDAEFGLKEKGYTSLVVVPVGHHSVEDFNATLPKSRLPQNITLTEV

[16] = target: T2, Oxygen-insensitive NAD(P)H nitroreductase; test: Substrate activity at Escherichia coli nitroreductase nfsB assessed as ratio of Kcat/Km using NADH as cofactor in Tris-Cl buffer at pH 7.5 by spectrophotometric method based Michaelis-Menten plot analysis relative to CB1954/NfsB; assay type: ADME
[17] = Substrate activity at Escherichia coli nitroreductase nfsA assessed as ratio of Kcat/Km using NADPH as cofactor in Tris-Cl buffer at pH 7.5 by spectrophotometry based Michaelis-Menten plot analysis; assay type: ADME
[18] = Substrate activity at Escherichia coli nitroreductase nfsA assessed as ratio of Kcat/Km using NADPH as cofactor in Tris-Cl buffer at pH 7.5 by spectrophotometric method based Michaelis-Menten plot analysis relative to CB1954/NfsB
[19] = tested on: nitroreductase nfsA; test: Substrate activity at Escherichia coli nitroreductase nfsA assessed as Km using NADPH as cofactor in Tris-Cl buffer at pH 7.5 by spectrophotometry based Michaelis-Menten plot analysis; assay type: ADME; conditions: Escherichia coli nitroreductase nfsA enzyme
[20] = target: T2, Oxygen-insensitive NAD(P)H nitroreductase; test: Substrate activity at Escherichia coli nitroreductase nfsB assessed as Kcat using NADH as cofactor in Tris-Cl buffer at pH 7.5 by spectrophotometric method; assay type: ADME
[21] = target: T2, Oxygen-insensitive NAD(P)H nitroreductase; test: Substrate activity at Escherichia coli nitroreductase nfsB assessed as Km using NADH as cofactor in Tris-Cl buffer at pH 7.5 by spectrophotometric method based Michaelis-Menten plot analysis; assay type: ADME
[22] = tested on: HUVEC; test: Cytotoxicity against human HUVEC cells assessed as cell viability after 48 hrs by MTT assay; assay type: cell-based; in short: as §1
[23] = tested on: Hep 3B2; test: Cytotoxicity against human Hep3B cells assessed as cell viability after 24 hrs by MTT assay; assay type: functional, cell-based; in short: as §1
[24] = tested on: PC-3; test: Cytotoxicity against human PC3 cells assessed as cell viability after 48 hrs by MTT assay; assay type: functional, cell-based; in short: as §1
[25] = tested on: Hep 3B2; test: Cytotoxicity against human Hep3B cells assessed as cell viability after 48 hrs by MTT assay; assay type: functional, cell-based; in short: as §1
[26] = target: T2, Oxygen-insensitive NAD(P)H nitroreductase; test: Substrate activity at Escherichia coli nitroreductase nfsB assessed as ratio of Kcat/Km upto 1 mM using NADH as cofactor in sodium phosphate buffer at pH 7.5 incubated for 5 mins by RP-HPLC relative to CB1954/NfsB; assay type: ADME; conditions: pH 7.5, 5 min
[27] = target: T1, Putative nitroreductase; test: Binding affinity to Staphylococcus saprophyticus nitroreductase NtrB
[28] = target: T1, Putative nitroreductase; test: Substrate activity at Staphylococcus saprophyticus nitroreductase NtrB assessed as ratio of Kcat/Km using NADPH as cofactor in Tris-Cl buffer at pH 7.5 incubated for 30 mins by HPLC analysis relative to CB1954/NfsB; assay type: ADME; conditions: pH 7.5, 0.5 h
[29] = target: T1, Putative nitroreductase; test: Substrate activity at Staphylococcus saprophyticus nitroreductase NtrB assessed as Kcat using NADPH as cofactor in Tris-Cl buffer at pH 7.5 incubated for 30 mins by HPLC analysis; assay type: ADME; conditions: pH 7.5, 0.5 h
[30] = target: T1, Putative nitroreductase; test: Substrate activity at Staphylococcus saprophyticus nitroreductase NtrB assessed as ratio of Kcat/Km using NADPH as cofactor in Tris-Cl buffer at pH 7.5 incubated for 30 mins by HPLC analysis; assay type: ADME; conditions: pH 7.5, 0.5 h
[31] = target: T2, Oxygen-insensitive NAD(P)H nitroreductase; test: Substrate activity at Escherichia coli nitroreductase nfsB assessed as Kcat upto 1 mM using NADH as cofactor in sodium phosphate buffer at pH 7.5 incubated for 5 mins by RP-HPLC; assay type: ADME; conditions: pH 7.5, 5 min
[32] = target: T2, Oxygen-insensitive NAD(P)H nitroreductase; test: Substrate activity at Escherichia coli nitroreductase nfsB assessed as ratio of Kcat/Km upto 1 mM using NADH as cofactor in sodium phosphate buffer at pH 7.5 incubated for 5 mins by RP-HPLC; assay type: ADME; conditions: pH 7.5, 5 min
[33] = target: T3, Nitroreductase (Bacillus amyloliquefaciens, UniProt Q8VSR5); test: Substrate activity at Bacillus amyloliquefaciens nitroreductase ywrO assessed as ratio of Kcat/Km using NADPH as cofactor in sodium phosphate buffer at pH 7.5 by HPLC analysis relative to CB1954/NfsB; assay type: ADME
T3 sequence (Q8VSR5 whole entry): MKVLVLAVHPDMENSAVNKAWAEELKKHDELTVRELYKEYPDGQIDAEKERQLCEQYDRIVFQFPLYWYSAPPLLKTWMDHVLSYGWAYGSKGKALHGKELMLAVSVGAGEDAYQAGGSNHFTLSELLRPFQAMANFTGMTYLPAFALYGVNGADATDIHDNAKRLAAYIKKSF

[34] = target: T1, Putative nitroreductase; test: Substrate activity at Staphylococcus saprophyticus nitroreductase NtrB assessed as Km using NADPH as cofactor in Tris-Cl buffer at pH 7.5 incubated for 30 mins by HPLC analysis; assay type: ADME; conditions: pH 7.5, 0.5 h

CC(C)Nc1ccc([N+](=O)[O-])cc1[N+](=O)[O-]
viability at 24 h, up to 150 µM [1]: > 80%
Activity [2]: inactive
IC50 [3]: 9.77 µM
Activity [4]: >80%
Activity [5]: 51 - 80%
Activity [6]: >80%
Retention_time [7]: 17.94 min
viability at 48 h, up to 150 µM [8]: > 80%
Activity [9]: >80%
fold change (FC) [10]: 0.74

O=[N+]([O-])c1cc([N+](=O)[O-])c(Nc2ccc(Cl)cc2)cc1Nc1ccc(Cl)cc1
Activity [4]: 51 - 80%
Activity [5]: 51 - 80%
IC50 [11]: 86.5 µM
Activity [6]: 51 - 80%
Retention_time [7]: 35 min
viability at 48 h, up to 150 µM [8]: 51 to 80%
Activity [12]: 5.77 U/mg
IC50 ([13]; Homo sapiens, PC-3, 24 h, read-out: IC50): 150 µM

CS(=O)(=O)OCCN(CCBr)c1c(C(=O)NCCO)cc([N+](=O)[O-])cc1[N+](=O)[O-]
Kcat [14]: 12 s⁻¹
Kcat/Km [15]: 13000 s⁻¹ M⁻¹
fold change (FC) [16]: 2.32
Kcat/Km [17]: 120000 s⁻¹ M⁻¹
fold change (FC) [18]: 21.43
Km [19]: 100 µM
Kcat [20]: 60 s⁻¹
Km [21]: 4.5 mM

O=[N+]([O-])c1ccc(Nc2ccccc2)c([N+](=O)[O-])c1
viability at 24 h, up to 150 µM [1]: > 80%
Activity [2]: inactive
Activity ([22]; human, huvec): Non-Toxic
Activity [4]: >80%
IC50 [23]: 84.9 µM
IC50 [24]: Not Active
Activity ([11]; human, huvec): Non-Toxic
Retention_time [7]: 18.41 min
viability at 48 h, up to 150 µM [8]: > 80%
Activity [9]: >80%
IC50 [25]: 150 µM
IC50 ([13]; pc-3): Not Active

O=[N+]([O-])c1ccc(Nc2ccc3ccccc3c2)c([N+](=O)[O-])c1
viability at 24 h, up to 150 µM [1]: > 80%
Activity [2]: inactive
IC50 [3]: 5.07 µM
Activity [4]: >80%
Activity [5]: 51 - 80%
Activity [6]: 51 - 80%
Retention_time [7]: 20.13 min
viability at 48 h, up to 150 µM [8]: > 80%
Activity [9]: 51 - 80%
fold change (FC) [10]: 1.48

O=[N+]([O-])c1cc([N+](=O)[O-])c(Nc2ccc(O)cc2)cc1Nc1ccc(O)cc1
IC50 ([22]; Homo sapiens, HUVEC): 150 µM
IC50 [24]: Not Active
IC50 [11]: 66.7 µM
Activity [6]: 51 - 80%
Retention_time [7]: 21.2 min
Activity [12]: 1.61 U/mg
Activity [9]: >80%
IC50 [25]: 14.5 µM

NC(=O)c1cc(N(CCCl)CCCl)c([N+](=O)[O-])cc1[N+](=O)[O-]
fold change (FC) [26]: 1.89
Ki [27]: 7.28 µM
fold change (FC) [28]: 1.67
Kcat [29]: 0.8 s⁻¹
Kcat/Km [30]: 9350 s⁻¹ M⁻¹
Kcat [31]: 26.4 s⁻¹
Kcat/Km [32]: 10560 s⁻¹ M⁻¹

NC(=O)c1cc(N2CC2)c([N+](=O)[O-])cc1[N+](=O)[O-] [TRETAZICAR]
Kcat [14]: 16 s⁻¹
viability at 24 h, up to 150 µM [1]: > 80%
Activity [2]: inactive
Kcat/Km [15]: 5600 s⁻¹ M⁻¹
fold change (FC) [16]: 1
Ki [27]: 5.96 µM
IC50 [3]: 0.00179 µM
Activity [4]: >80%
Activity [5]: >80%
Kcat/Km [17]: 73000 s⁻¹ M⁻¹
fold change (FC) [28]: 0.38
fold change (FC) [33]: 2.37
Activity [6]: >80%
Kcat [29]: 2.26 s⁻¹
viability at 48 h, up to 150 µM [8]: > 80%
fold change (FC) [18]: 13.04
Km [19]: 220 µM
Kcat/Km [30]: 2120 s⁻¹ M⁻¹
Km [34]: 1.07 mM
Activity [9]: >80%
Kcat [20]: 62 s⁻¹
Km [21]: 11 mM
